Results reported in ChEMBL document CHEMBL2396602, “Discovery of N-(4'-(indol-2-yl)phenyl)sulfonamides as novel inhibitors of HCV replication” (Bioorg Med Chem Lett, 2013).
Calls of active or inactive are those of the source. No cut-off for these calls is given here.

What was measured:
[1] = test system: Hepatitis C virus; test: Antiviral activity against Hepatitis C virus genotype 1b infected in human HuH7 cells assessed as inhibition of viral replication after 2 days by luciferase reporter gene assay; type: functional, organism-based, Hepacivirus hominis; conditions: Huh-7, 48 h
Method in brief: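 Huh7 cells carrying a genotype 1b bicistronic HCV replicon plated at 5000 cells/well, kept subconfluent; compound added at 0.5% DMSO final, incubated at 37 °C; luciferase read after 2 days; EC50 from dose response.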

[2] = Cytotoxicity against human HuH7 cells after 2 days by MTS assay; type: cell-based, Huh-7
Method in brief: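 MTS cell proliferation assay run in parallel with the luciferase replicon assay in the same genotype 1b replicon-bearing Huh7 cells (5000 cells/well, 0.5% DMSO final, 37 °C); CC50 derived.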

[3] = Selectivity index, ratio of CC50 for human HuH7 cells to EC50 for Hepatitis C virus subtype 1b; type: toxicity, cell-based, Huh-7; conditions: read-out: Ratio CC50/EC50
Method in brief: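 Ratio of CC50 from the MTS assay to EC50 from the luciferase assay, both in genotype 1b bicistronic replicon Huh7 cells run in parallel.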

[4] = Intrinsic clearance in human liver microsomes at 1 uM by LC/MS analysis; type: ADME, Microsome; conditions: read-out: CLH
Method in brief: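 Compound at 1 µM incubated with human liver microsomes (0.5 mg/mL protein) for 0, 10, 20, 30 and 60 min with 1 mM EDTA, 3 mM MgCl2, 1.3 mM NADP, 3.3 mM D-glucose-6-phosphate and 1 unit/mL glucose-6-phosphate dehydrogenase.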

[5] = Volume of distribution at steady state in Sprague-Dawley rat at 1 mg/kg, iv; type: ADME, organism-based; set-up: dose 1 mg/kg, route intravenous; conditions: in vivo, read-out: Vdss
Method in brief: (§1)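 Female Sprague–Dawley rats dosed with compound in PEG-300 solution, 3 mg/kg orally or 1 mg/kg intravenously; pharmacokinetic parameters derived from plasma exposure after each route.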

[6] = Half life in Sprague-Dawley rat at 1 mg/kg, iv; type: ADME, organism-based; set-up: dose 1 mg/kg, route intravenous; conditions: in vivo; method in brief: as §1
[7] = Cmax in Sprague-Dawley rat at 3 mg/kg, po; type: ADME, organism-based; set-up: dose 3 mg/kg, route oral; conditions: in vivo; method in brief: as §1
[8] = test system: Hepatitis C virus; test: Antiviral activity against Hepatitis C virus genotype 1b infected in human HuH7 cells assessed as reduction in HCV RNA after 3 days by RT-PCR analysis; type: functional, organism-based, Hepacivirus hominis; conditions: Huh-7, 72 h
Method in brief: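 Huh7 cells with a genotype 1b monocistronic replicon seeded at 5000 cells/well; compound at 0.5% DMSO final, 37 °C; cells harvested 3 days after dosing; replicon RNA measured by real-time RT-PCR, normalised to GAPDH RNA.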

[9] = test system: Hepacivirus hominis; test: Inhibition of HCV protease up to 10 uM
[10] = test system: Rattus norvegicus; test: Oral bioavailability in Sprague-Dawley rat at 3 mg/kg; type: ADME, organism-based; conditions: in vivo; method in brief: as §1
[11] = test system: Rattus norvegicus; test: AUC (0 to infinity) in Sprague-Dawley rat at 3 mg/kg, po; type: ADME, organism-based, Plasma; set-up: dose 3 mg/kg, route oral, time infinity; conditions: in vivo; method in brief: as §1

Row | SMILES | EC50 [1] | CC50 at 48 h [2] | other results
1 | CCn1c(-c2ccc(NS(=O)(=O)CC)cc2)c(C#N)c2ccc(CN3CCOCC3)cc21 | 3 µM | 35 µM | 
2 | CCn1c(-c2ccc(NS(=O)(=O)CC)cc2)c(C#N)c2ccc(C(=O)O)cc21 | > 11 µM | > 100 µM | 
3 | CCn1c(-c2ccc(N3CCNS3(=O)=O)cc2)c(C#N)c2ccc(OC)cc21 | 0.9 µM | 30 µM | 
4 | CCn1c(-c2ccc(NS(=O)(=O)CC)cc2)c(C#N)c2ccccc21 | 9 µM | 40 µM | 
5 | CCn1c(-c2ccc(NS(=O)(=O)CC)cc2)c(C#N)c2cc(OC)c(OC)cc21 | 4 µM | > 100 µM | 
6 | CCOc1ccc2c(C#N)c(-c3ccc(NS(=O)(=O)CC)cc3)n(CC)c2c1 | 0.53 µM | 42 µM | 
7 | CCn1c(-c2ccc(S(C)(=O)=O)cc2)c(C#N)c2ccc(OC)cc21 | 2.6 µM | 42 µM | 
8 | CCn1c(-c2ccc(NS(=O)(=O)CC)cc2)c(C#N)c2ccc(C(N)=O)cc21 | 9 µM | 55 µM | 
9 | CCn1c(-c2ccc(NS(=O)(=O)CC)cc2)c(C#N)c2ccc(OC(F)F)cc21 | 0.29 µM | 20 µM | selectivity ratio [3]: 69
10 | CCn1c(-c2ccc(NS(=O)(=O)CC)cc2)c(C#N)c2ccc(OCCF)cc21 | 0.59 µM | 39 µM | selectivity ratio [3]: 66
11 | CCn1c(-c2ccc(NS(=O)(=O)CC)cc2)c(C#N)c2cc(F)ccc21 | 0.59 µM | 39 µM | 
12 | CCn1c(-c2ccc(NS(=O)(=O)C3CC3)cc2)c(C#N)c2ccc(OC(F)F)cc21 | 0.1 µM | 23 µM | 
13 | CCn1c(-c2ccc(NS(=O)(=O)C(C)C)cc2)c(C#N)c2ccc(OC(F)F)cc21 | 0.12 µM | 19 µM | 
14 | CCn1c(-c2ccc([S+](C)[O-])cc2)c(C#N)c2ccc(OC)cc21 (configuration not stated) | 4 µM | 52 µM | 
15 | CCS(=O)(=O)Nc1ccc(-c2c(C#N)c3ccc(OC(F)F)cc3n2C(C)C)cc1 | 0.2 µM | 12 µM | 
16 | CCS(=O)(=O)Nc1ccc(-c2c(C#N)c3ccc(OC(F)F)cc3n2CC2CC2)cc1 | 0.3 µM | 13 µM | 
17 | CCn1c(-c2ccc(NC(C)=O)cc2)c(C#N)c2ccc(OC)cc21 | 1.3 µM | 89 µM | 
18 | CCn1c(-c2ccc(NS(=O)(=O)CC)cc2)c(C#N)c2ccc(O)cc21 | 2 µM | 55 µM | 
19 | CC(C)S(=O)(=O)Nc1ccc(-c2c(C#N)c3ccc(OC(F)F)cc3n2CC2CC2)cc1 |  | 22 µM | 
20 | CCn1c(-c2ccc(OC)cc2)c([N+](=O)[O-])c2ccc(OC)cc21 | > 51 µM |  | 
21 | CCn1c(-c2ccc(NS(=O)(=O)CC)cc2)c(C#N)c2ccc(CO)cc21 | 3.5 µM | 60 µM | 
22 | CCn1c(-c2ccc(NS(=O)(=O)CC)cc2)c(C#N)c2ccc(COC)cc21 | 5 µM | > 100 µM | 
23 | CCn1c(-c2ccc(OC)cc2)c(C#N)c2ccc(OC)cc21 | 4.1 µM | > 100 µM | 
24 | CCOC(=O)Nc1ccc(-c2c(C#N)c3ccc(OC)cc3n2CC)cc1 | 1.3 µM | 41 µM | 
25 | CCn1c(-c2ccc(NS(=O)(=O)CC)cc2)c(C#N)c2ccc(OC)cc21 | 0.47 µM | 62 µM | selectivity ratio [3]: > 130
26 | CCn1c(-c2ccc(NS(=O)(=O)CC)cc2)c(C#N)c2ccc(C(F)(F)F)cc21 | 0.36 µM | 18 µM | selectivity ratio [3]: 50
27 | CCn1c(-c2ccc(N)cc2)c(C#N)c2ccc(OC)cc21 | 7.7 µM | 100 µM | 
28 | CC(C)n1c(-c2ccc(NS(=O)(=O)C3CC3)cc2)c(C#N)c2ccc(OC(F)F)cc21 | 0.075 µM | 13 µM | 
29 | CCn1c(-c2ccc(NS(=O)(=O)CC)cc2)c(C#N)c2cc(Cl)ccc21 | 7.5 µM | 40 µM | 
30 | CCn1c(-c2ccc(NC(=O)c3ccccc3)cc2)c(C#N)c2ccc(OC)cc21 | > 100 µM | > 100 µM | 

Continued, in another order:

Row | EC50 [1] | SMILES | CC50 at 48 h [2] | other results
31 | 50 µM | COc1ccc(-n2cc([N+](=O)[O-])c3ccc(OC)cc32)cc1 |  | 
32 | 0.19 µM | N#Cc1c(-c2ccc(NS(=O)(=O)C3CC3)cc2)n(C2CCC2)c2cc(OC(F)F)ccc12 | 20 µM | 
33 | 3.5 µM | CCn1c(-c2ccc(NS(=O)(=O)CC)cc2)c(C#N)c2c(Cl)cccc21 | 55 µM | 
34 | 7.8 µM | CCn1c(-c2ccc(C(N)=O)cc2)c(C#N)c2ccc(OC)cc21 | > 100 µM | 
35 | 0.17 µM | CCn1c(-c2ccc(NS(=O)(=O)CC)cc2)c(C#N)c2ccc(OC(F)(F)F)cc21 | 24 µM | selectivity ratio [3]: 141
36 | 3 µM | CCOc1ccc(-c2c(C#N)c3ccc(OC)cc3n2CC)cc1 | > 100 µM | 
37 | 0.22 µM | CCCS(=O)(=O)Nc1ccc(-c2c(C#N)c3ccc(OC(F)F)cc3n2CC)cc1 | 26 µM | 
38 | 0.25 µM | CCCn1c(-c2ccc(NS(=O)(=O)C3CC3)cc2)c(C#N)c2ccc(OC(F)F)cc21 | > 100 µM | 
39 | 2 µM | CCn1c(-c2ccc(N3CCCS3(=O)=O)cc2)c(C#N)c2ccc(OC)cc21 | > 50 µM | 
40 | 0.65 µM | CCn1c(-c2ccc(NS(=O)(=O)C(C)C)cc2)c(C#N)c2ccc(OC)cc21 | 70 µM | 
41 | 7.4 µM | CCn1c(-c2ccc(NS(=O)(=O)C(C)C)cc2)c(C#N)c2cc(OC)ccc21 | 36 µM | 
42 | 0.17 µM | N#Cc1c(-c2ccc(NS(=O)(=O)C3CC3)cc2)n(CC2CC2)c2cc(OC(F)F)ccc12 | 25 µM | CLint scaled at 1 µM [4]: < 1 mL/min/kg; Vd [5]: 2.2 L/kg; half-life [6]: 6.3 h; selectivity ratio [3]: 147; Cmax [7]: 770 ng/mL; EC50 [8]: 0.18 µM; inhibition [9]: inactive; F [10]: 58%; AUC [11]: 6.8 µM·h
43 | 6.1 µM | CCn1c(-c2ccc(O)cc2)c(C#N)c2ccc(OC)cc21 | 50 µM | 
